# High-throughput results: PubChem BioAssay, several laboratories
# Only some compounds are listed: those with a hit (about 3.1% of all), similar ones and a draw of the others.
# Lipid droplet: inhibitors of hepatocyte lipid droplet formation, primary screen, imaging, high-throughput imaging, BODIPY stain. AML12 mouse hepatocytes, oleate lipid droplets. inhibition, % at 6.5 µM. 0.4% of 240,000 active;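 active means lipid droplet intensity inhibited by at least 50%, with more than 500 cells counted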
#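 System: AML12 hepatocytes (mouse). Probe or stimulus: oleic acid at 100 µM to induce lipid droplet formation. Times: overnight treatment with compound plus oleate. Detection: Image-based BODIPY and DAPI two-channel analysis. Evaluation: percent inhibition of filter-corrected integrated lipid droplet intensity per well.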
# ADAM17 inh: ADAM17 inhibitors, primary screen, biochemical, QFRET; AID 720648, 2013; 0.83% of 370,000 active; recombinant ADAM17, EDANS/DABCYL FRET peptide cleavage; inhibition, % at 6.95 µM;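 active means inhibition above the mean of compounds lying between control limits plus 3 SD, set per campaign, cut at about 8.5% in these data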;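 further: 0% = DMSO-only wells as the low control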
# ADAM10 inh: human ADAM10 inhibitors, primary screen, biochemical, QFRET, HTS | Disintegrin and metalloproteinase domain-containing protein 10 (Homo sapiens), O14672 | recombinant ADAM10, EDANS/DABCYL FRET peptide cleavage, 3 h | inhibition, % at 7 µM | 0.62% of 370,000 active | AID 720582, 2013;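 active means inhibition above a per-campaign cutoff equal to the mean of compounds falling between control-based bounds plus 3 SD, cut at about 20% in these data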;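 further: 0% = DMSO wells while the 100% control is not disclosed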
# Target sequence (O14672 214-748 limits assumed): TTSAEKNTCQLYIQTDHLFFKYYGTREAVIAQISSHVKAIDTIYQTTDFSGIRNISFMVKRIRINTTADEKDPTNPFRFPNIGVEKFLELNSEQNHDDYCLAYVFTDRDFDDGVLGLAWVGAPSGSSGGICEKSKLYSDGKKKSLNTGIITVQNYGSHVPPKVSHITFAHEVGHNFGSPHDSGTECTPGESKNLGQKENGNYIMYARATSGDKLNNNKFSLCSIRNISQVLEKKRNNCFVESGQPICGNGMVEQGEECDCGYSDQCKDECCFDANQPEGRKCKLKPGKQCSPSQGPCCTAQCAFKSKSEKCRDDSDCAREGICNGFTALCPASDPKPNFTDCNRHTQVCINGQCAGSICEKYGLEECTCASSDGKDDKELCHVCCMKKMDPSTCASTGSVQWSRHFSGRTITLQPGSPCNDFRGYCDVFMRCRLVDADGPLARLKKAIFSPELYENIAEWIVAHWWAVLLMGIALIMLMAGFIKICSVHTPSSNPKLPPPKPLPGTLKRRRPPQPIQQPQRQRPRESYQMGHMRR
# V-ATPase pH: regulators of yeast V-ATPase proton pumping, primary screen, pHLuorin cytosolic pH fluorescence. AID 504577, 2011. response, % at 10 µM. 0.37% of 350,000 active. S. cerevisiae; in the data active means response mostly above about 7.3%, no sharp cut-off; inactive means mostly below about 5.4%; further: actives read high
# MPTP inh: mitochondrial permeability transition pore inhibitors, primary screen, biochemical, isolated mouse mitochondria, absorbance; Ca2+ swelling absorbance, 30 min; AID 602449, 2012; 1.4% of 360,000 active; inhibition, % at 10 µM;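 active means inhibition of 50% or more, scaled per plate between neutral and stimulator controls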;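 further: 0% = DMSO wells given calcium and 100% = 1 mM EGTA wells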
# aDG glyco act: activators of alpha-DG glycosylation, primary screen, uHTS, Pro5-aDG cells, AlphaScreen; alpha-DG glycosylation AlphaScreen (IIH6); 0% Pro5, 100% B10-LARGE cell signal; activation, % at 10 µM; 0.22% of 360,000 active; AID 624168, 2012;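 active means activation of at least 8% versus controls, or a plate z-score of at least 8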;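 further: Pro5 are CHO cells carrying HIG-tagged alpha-DG that lacks glycosylation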
# Rh123 counter: fluorescence retest of MPTP screen hits in isolated mitochondria, single concentration. inhibition, % at 10 µM. shares compounds with MPTP inh. membrane potential, Rhodamine 123 fluorescence. 78% of 5,000 active. AID 624504, 2012; in the data active means inhibition above about 22%;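 further: 0% = DMSO vehicle and 100% = positive control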
# MPTP abs DR: mitochondrial permeability transition pore inhibitors, dose response, biochemical, absorbance, uHTS hits | shares compounds with MPTP inh | isolated mitochondria swelling | IC50, µM | 58% of 780 active; in the data active means IC50 below about 20 µM
# MPTP counter DR: fluorescent counter-screen in isolated mitochondria, dose response, counter-screen for MPTP inhibitor project, biochemical, fluorescence, uHTS hits; shares compounds with MPTP inh; isolated mitochondria counterscreen, fluorescence read-out; IC50, µM; 49% of 780 active; AID 651564, 2012; in the data active means IC50 below about 80 µM
# Active calls of the source: *; i = inactive; · = no result given.
SMILES,Lipid droplet,ADAM17 inh,ADAM10 inh,V-ATPase pH,MPTP inh,aDG glyco act,Rh123 counter,others
COc1ccccc1N(Cc1ccccc1)S(=O)(=O)c1cccc(C(=O)O)c1,3.5,-4.3,3.0,5.1,-3.7,0.0,·,
O=C(/C=C/c1ccc(F)cc1)c1ccc(N2CCOCC2)cc1,1.9,-3.1,2.9,1.0,2.4,0.5,·,
CCOC(=O)C1=NOC(C(=O)Nc2nccs2)(C(=O)C2CC2)C1 (stereo unspecified),·,1.4,1.0,·,·,·,·,
COc1ccc(S[C@]2(C(=O)N3CCN(c4ncccn4)CC3)CC(=O)N(S(=O)(=O)c3ccc(F)cc3)[C@@H]2c2ccc(OC)cc2)cc1,·,6.7,14.4,·,·,·,·,
CCC1=NN(C(=O)c2cccc(Br)c2)C(O)(c2ccc(Br)cc2)C1 (stereo unspecified),-19.8,0.2,4.0,0.8,83.5*,-1.1,89.5*,
CC(C)(CSc1ncccn1)NS(=O)(=O)c1ccccc1,1.7,-1.0,0.3,2.7,-0.7,-0.1,·,
COc1ccc(NC(=O)COc2ccc(N(C)S(=O)(=O)c3ccc(Cl)cc3)cc2)cc1OC,·,1.4,8.9,-3.0,76.4*,0.9,90.0*,
O=[N+]([O-])c1ccc(N2CCCCC2)nc1N1CCCCC1,7.6,0.6,-2.1,4.3,4.5,-0.1,·,
COC(=O)[C@]12C[C@H](CC(=O)N3CCCC3)C(=O)N(Cc3cccc4ccccc34)C1=C[C@H](C(C)C)O[C@@H]2C1CC1,·,-0.4,7.3,·,·,·,·,
CC(C)OC(=O)NC(C)(C)COC(=O)Nc1cccc(Cl)c1,-3.8,4.6,9.1,-3.4,81.7*,0.1,96.4*,
Cc1cccc(C)c1OCC(=O)Nc1oc(-c2ccccc2)c(-c2ccccc2)c1C#N,·,1.3,-2.6,·,7.8,0.2,·,
COc1ccc(-c2coc3c(C(=O)NCc4ccc(OC)c(OC)c4)cccc23)c(C)c1,·,7.9,17.7,·,98.5*,4.6,102.1*,
CC1Sc2ccc(S(=O)(=O)N3CCC(C(=O)Nc4cccc(Cl)c4)CC3)cc2NC1=O (stereo unspecified),-6.5,6.2,14.2,5.1,77.6*,0.4,84.6*,
Cc1ccc(OCCCCn2cnc3ccccc32)c(C)c1,·,2.6,-2.5,5.2,92.6*,3.3,93.4*,
C(=N\N1CCN(Cc2ccccc2)CC1)/c1ccc(-c2ccccc2)cc1,-4.0,-4.1,4.0,1.4,-1.1,-0.7,·,
O=C(NC(=S)Nc1ccccn1)c1ccc([N+](=O)[O-])cc1,2.5,-2.7,3.4,0.2,-0.7,0.0,·,
c1coc(CNc2nc3nonc3nc2NCc2ccco2)c1,-15.0,-2.7,-27.1,-4.0,96.0*,0.0,94.8*,
Cc1nc2nc(C)n(CCN3CCOCC3)c(=O)c2c(-c2cccc([N+](=O)[O-])c2)c1C(=O)CCCCCCCCCCN1CCC(c2ccccc2)(c2ccccc2)CC1,·,6.6,3.6,0.1,59.4*,-1.0,107.2*,
O=[N+]([O-])c1cccc(NC(=S)Nc2nc(-c3ccccc3Cl)cs2)c1,-1.4,3.2,1.8,2.5,86.6*,3.5,76.2*,
CCOc1cc(CNCCO)cc(Br)c1OCc1ccccc1,-0.2,-3.7,-0.4,-5.1,88.8*,3.8,4.9,MPTP abs DR=5.5*;MPTP counter DR=19.1*
O=C1NC(=O)C(=Cc2ccc(Cl)c(Cl)c2)S1,·,-1.1,4.0,-0.7,73.3*,-0.1,92.1*,
COc1ccccc1OCCCCN1CCN(C(c2ccccc2)c2ccccc2)CC1,-2.0,-1.6,-3.3,-1.4,82.5*,0.2,-6.8,MPTP abs DR=i;MPTP counter DR=65.2*
CCN(CC)S(=O)(=O)c1cc(C(=O)Nc2cccnc2)ccc1Cl,-36.6,-4.7,-6.5,-1.5,1.0,0.2,·,
CC(C)CCN1C(=O)c2ccc(C(=O)Nc3ccc(Br)cc3C(=O)O)cc2C1=O,12.1,1.5,6.4,-1.1,92.7*,-0.1,45.9*,
